From PubChem
OX1R antag-1 – antagonists of human orexin 1 receptor; AID 434989; 330,000 tested, 0.43% active; inhibition, % at 5 µM; CHO/OX1R cells, Fluo-8 calcium fluorescence, orexin A; O43613;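 active means inhibition above its plate's threshold, mean inhibition of all tested compounds on the plate plus 3 SD, cut at about 37% in these data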;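 further: 0% = orexin A challenge wells and 100% = SB-334867-A antagonist wells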
CHO parental Ca – counter-screen for OX1R antagonists: effect in parental CHO cells; parental CHO-K1, ATP-induced calcium, Fluo-8 fluorescence; inhibition, % at 5.6 µM; 330,000 tested, 0.63% active;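 active means inhibition above that plate's mean sample inhibition plus 3 SD, cut at about 26% in these data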;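 further: 0% = ATP-challenged DMSO wells and 100% = DMSO wells without ATP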
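Measured by: calcium-sensitive Fluo-8 fluorescence / Test system: CHO parental line / Controls: ATP-challenged DMSO wells low, unchallenged DMSO wells high / Measure: % inhibition / Compound: single nominal dose of 5.6 µM per compound / Replicates: single well per compound, no replicates / Reagent: ATP as calcium-mobilizing challenge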
TAAR1 antagonist – human TAAR1 antagonism; Q96RJ0; CHO RD-HGA16 TAAR1, Fluo-8 calcium fluorescence, antagonist; inhibition, % at 3 µM; 360,000 tested, 1.5% active;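 active means inhibition above a per-plate cutoff, the mean inhibition of test compounds on that plate plus 3 SD, cut at about 49% in these data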;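 further: 0% = DMSO plus EC80 beta-PEA response and 100% = DMSO alone without agonist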
Target sequence (Q96RJ0 whole entry, looked up): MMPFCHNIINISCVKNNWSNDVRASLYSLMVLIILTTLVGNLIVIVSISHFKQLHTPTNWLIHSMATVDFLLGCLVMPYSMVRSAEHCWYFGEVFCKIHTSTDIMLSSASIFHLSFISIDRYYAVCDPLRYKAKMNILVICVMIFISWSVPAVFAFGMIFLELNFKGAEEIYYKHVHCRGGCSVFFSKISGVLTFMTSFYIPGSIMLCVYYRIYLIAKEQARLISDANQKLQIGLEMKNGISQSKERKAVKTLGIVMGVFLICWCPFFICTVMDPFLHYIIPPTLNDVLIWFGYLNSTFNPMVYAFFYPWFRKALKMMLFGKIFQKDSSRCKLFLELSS
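test system = CHO RD-HGA16 cells bearing hTAAR1 | replication = singlicate | controls = DMSO-only wells and EC80 β-PEA-stimulated wells | reagent = EC80 β-phenethylamine stimulus | read-out basis = percent inhibition of PEA-evoked calcium signal, max/basal emission ratio | schedule = seeding 17-24 h prior, 75-min 37 °C, 30-min RT dye loading | signal = kinetic Fluo-8 calcium fluorescence measurement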
OX1R antag-2 – blocks the human orexin 1 receptor; O43613; OX1R-expressing cells, FRET antagonist read-out; inhibition, % at 6.6 µM; 330,000 tested, 1.8% active; in the data active means inhibition mostly above about 38%, no sharp cut-off; inactive means mostly below about 40%;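 further: 0% = agonist challenge alone and 100% = reference antagonist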
TAAR1 agonist – agonists of human TAAR1 | Q96RJ0 | CHO RD-HGA16 TAAR1, Fluo-8 calcium fluorescence; vehicle wells 0%, saturating PEA agonist 100% | activation, % at 3 µM | 360,000 tested, 0.99% active;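 active means activation above the mean activation of all test compounds in the run plus 3 SD, cut at about 38% in these data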
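Repeats: no replicates (n 1) | Material: CHO-derived RD-HGA16 cells with stable Gα16 and human TAAR1 | Technique: Kinetic Fluo-8 calcium fluorescence | Schedule: 17-24 h seeding, 75 min 37 °C dye, 30 min RT | Evaluation: % activation from peak over basal fluorescence ratio, DMSO-to-PEA scaled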
TAAR1 nonsel count – nonselective antagonism, TAAR1 counter-screen | shares compounds with TAAR1 antagonist | counterscreen cell line, calcium fluorescence, antagonist mode | inhibition, % at 3 µM | 2,400 tested, 77% active; in the data active means inhibition above about 22%;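 further: CHO-Ga16 host cells stimulated with ATP at an EC80 level; 0% = agonist EC80 plus vehicle and 100% = vehicle without agonist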
TAAR1 antag conf – confirmation of human TAAR1 antagonists; shares compounds with TAAR1 antagonist; 2,400 tested, 40% active; TAAR1-expressing cells, fluorescence antagonist read-out; AID 651785; inhibition, % at 3 µM; in the data active means inhibition above about 49%;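 further: CHO-Ga16 host cells challenged with agonist PEA near its EC80; 0% = agonist at EC80 plus vehicle and 100% = vehicle with no agonist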
Ga16 nonsel ag – counter-screen for TAAR1 antagonists: nonselective Ga16 agonists | shares compounds with TAAR1 antagonist | Ga16-expressing cells, calcium fluorescence, agonist counterscreen | activation, % at 3 µM | 2,400 tested, 18% active | AID 651953; in the data active means activation above about 12%;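 further: 0% = vehicle wells and 100% = saturating stimulus response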
TAAR1 ag counter – TAAR1 agonism, antagonist counter-screen; 2,400 tested, 2% active; shares compounds with TAAR1 antagonist; hTAAR1 cell line, fluorescence activation, agonist mode; activation, % at 3 µM; in the data active means activation above about 37%;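 further: CHO cells stably expressing TAAR1 with calcium dye readout; 0% = DMSO vehicle and 100% = full agonist response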
* hit, by the source's call; . = not tested or not shown. A selection: hits, their analogues and other compounds. The true share with any hit is near 4%.

SMILES	OX1R antag-1	CHO parental Ca	TAAR1 antagonist	OX1R antag-2	TAAR1 agonist	TAAR1 nonsel count	TAAR1 antag conf	Ga16 nonsel ag	TAAR1 ag counter
CCCc1cc(C(=O)N2CCCC(Cc3ccccc3C)(C(=O)OCC)C2)no1 (stereo not given)	-16	-7	0	13	-1	.	.	.	.
CC(C)C(=O)NC(=S)Nc1ccccc1N1CCN(C(=O)c2ccccc2)CC1	-28	-19	78*	19	18	38*	60*	14*	17
COC(=O)c1c(-c2ccc(F)cc2)csc1NC(=O)c1ccco1	-51	-5	58*	3	0	4	25	2	6
COc1ccc(CNC(=O)CN(Cc2ccccc2)S(=O)(=O)c2ccc(Cl)cc2)cc1	-17	-9	63*	23	16	42*	65*	12*	14
Oc1ccc(N=Nc2ccc3c(c2)OCCO3)c2cccnc12	48*	45*	83*	21	26	32*	31	3	8
N#CC(c1ccc(Cl)cc1)c1nc2ccccc2nc1C(F)(F)F (stereo not given)	-20	-21	57*	0	-1	7	31	1	-2
COc1ccc(-n2nc(C(=O)NCC(=O)Nc3cc(Cl)c(OC)cc3OC)c3ccccc3c2=O)cc1	-30	-9	-13	19	7	.	.	.	.
O=C(c1cnn2c(C(F)(F)F)cc(-c3cccs3)nc12)N1CCN(Cc2ccccc2)CC1	-23	-35	59*	29	4	20	38	4	4
Cc1ccc(NCCCn2ccc(NC(=O)OCc3ccccc3)nc2=O)cc1C	.	.	-9	.	0	.	.	.	.
CC1CCc2c(sc3nc(C4CC4)nc(N4CCN(C(=O)c5ccco5)CC4)c23)C1 (stereo not given)	-18	-17	58*	17	17	16	7	-1	3
CCc1cc2c3c(c(=O)oc2cc1O)CCCC3	-29	-6	2	17	9	.	.	.	.
CCN=C(NCC)SC1CC(=O)N(c2ccc(OCC)cc2)C1=O (stereo not given)	-24	-10	86*	3	16	28*	51*	11	11
NC(=O)c1ccsc1NC(=O)COC(=O)Cc1c[nH]c2ccccc12	2	7	66*	23	18	47*	56*	17*	16
COc1ccc(NC(=S)N=Nc2c(O)[nH]c3ccccc23)cc1	3	-12	11	34	-3	.	.	.	.
C=CC[C@@H](Cc1ccc(F)cc1)C(=O)OC[C@@H]1CCCN1C(=O)[C@@H](CC=C)CC(=O)N[C@H](CO)Cc1ccccc1	15	-7	66*	7	26	36*	34	9	9
O=C(Nc1ccccc1)c1cccc(N2C(=O)C3C4CC(C(Br)C4Br)C3C2=O)c1 (stereo not given)	-4	-5	72*	26	24	38*	64*	19*	22
Cc1ccccc1C(=O)N1CCN(c2ccc(NC(=O)c3ccc4c(c3)OCO4)cc2)CC1	-23	-8	53*	11	12	27*	45	9	8
Cc1nc2ccccn2c1-c1csc(Nc2cccc(C(=O)O)c2)n1	-4	-13	8	7	1	.	.	.	.
COc1ccccc1NC(=O)Nc1nc(CC(=O)N2CCN(c3ccccc3OC)CC2)cs1	-26	-8	69*	6	21	35*	54*	11	8
O=C(N=C1SC2CS(=O)(=O)CC2N1c1ccc(Cl)c(Cl)c1)C1CCCO1 (stereo not given)	-22	-16	-25	12	7	.	.	.	.
Cc1ccc(Cl)cc1-c1cc(C(=O)NCc2ccc(C(F)(F)F)cc2)[nH]n1	.	.	77*	.	35	42*	66*	32*	58*
CN(C)c1ccc(Nc2nc(N)c([N+](=O)[O-])c(N3CCOCC3)n2)cc1	-24	-20	54*	35	14	22*	36	7	6
CC1=NOC(=O)/C1=C\c1ccc(-c2ccc(Cl)cc2Cl)o1	.	.	53*	.	14	79*	72*	29*	25
CCN(CC)S(=O)(=O)c1ccc(NC(=O)CNC2CCCCC2)cc1	-15	-13	-4	-15	6	.	.	.	.
CC(=O)c1ccc(N2CCN(C(=O)c3cc4c(-c5ccccc5F)nn(C)c4s3)CC2)cc1	-25	-3	55*	13	1	26*	34	6	4
SMILES	OX1R antag-1	CHO parental Ca	TAAR1 antagonist	OX1R antag-2	TAAR1 agonist	TAAR1 nonsel count	TAAR1 antag conf	Ga16 nonsel ag	TAAR1 ag counter
CC/C(=N\NC(=O)c1cc(C)nc2ccccc12)c1ccc(C)s1	-16	4	-1	22	2	.	.	.	.
Cc1cc(C)c2sc(N(CCCN(C)C)C(=O)c3ccc(S(=O)(=O)N(C)Cc4ccccc4)cc3)nc2c1	-30	-32	50*	11	35	39*	40	26*	46*
O=C(NCCCN1CCOCC1)/C(=C/c1ccc(-c2cccc([N+](=O)[O-])c2)o1)NC(=O)c1ccccc1	.	.	0	.	1	.	.	.	.
CN(CCO)S(=O)(=O)c1ccc2c(c1)C(=NNC(N)=O)c1cc(S(=O)(=O)N(C)CCO)ccc1-2	8	0	-29	20	0	.	.	.	.
Cc1c(NC(=O)c2nn(CC(C)C)c(=O)c3ccccc23)c(=O)n(-c2ccccc2)n1C	.	.	-13	.	-1	.	.	.	.
COc1ccc(C2=NS(=O)(=O)N(C)C(C(=O)N(C)Cc3ccccc3)=C2)cc1OC	-17	-3	52*	8	7	23*	34	8	6
O=C(CN(c1ccccc1)S(=O)(=O)c1ccccc1)NCCSc1nc2ccccc2s1	-31	-24	71*	17	14	36*	62*	8	6
Cc1ccccc1NS(=O)(=O)c1ccc(C(=O)N2CCN(c3ccccc3O)CC2)cc1	1	-5	75*	12	19	28*	41	12*	7
CCCCc1c(-c2cccc(Cl)c2)ncn1CCc1ccccc1OC	.	.	33	.	11	.	.	.	.
C[n+]1c2n(c3ccccc31)N=C(c1ccc(Cl)cc1)CS2	-29	-21	0	21	1	.	.	.	.
Cc1ccc(-c2[nH]c3ccccc3c2C(C[N+](=O)[O-])c2ccco2)cc1 (stereo not given)	-1	-10	63*	16	15	2	24	3	1
COc1cc(OC)c2c(=O)c3c(C(=O)O)c(O)ccc3oc2c1	.	.	-16	.	0	.	.	.	.
COc1c(C)cc(C(O)c2ncc(-c3ccccc3C)[nH]2)cc1C (stereo not given)	.	.	-11	.	0	.	.	.	.
c1ccc(-c2cnc(-c3ccccc3)nn2)cc1	10	-6	-9	26	18	.	.	.	.
